Experimental data collected from several papers.
Compare with care: the assays were run in different laboratories.
Target: Calcium/calmodulin-dependent protein kinase kinase 1 (CAMKK1, Homo sapiens, UniProt Q8N5S9)

Structure (SMILES)	observed	mode	technique	concentration	measurement	result
COc1ccc2c(c1)O[C@H](c1ccc(OC)c(OC)c1)C[C@@H]2NC(=O)C1(c2ccc3c(c2)OC(F)(F)O3)CC1	cell-free assay	–	competition with immobilised ligand	1 µM	remaining binding	100%
Nc1nc(Nc2ccc(S(N)(=O)=O)cc2)nn1C(=O)c1c(F)cccc1F	cell-free assay	–	–	0.5 µM	remaining signal	86.4%
CCN1CCC2(CC1)NC(=O)c1c(c3ccc(Cl)c(Cl)c3n1C)C2C#N (racemic)	thermal stability	–	DSF	10 µM	ΔTm	-0.1 °C
O=C(Nc1cnn(-c2csc(C(=O)NC3COC3)c2)c1)Nc1c(F)cccc1Cl	enzyme activity	inhibitor	–	5 µM	remaining activity	93.7%
CN(c1ncccc1CNc1nc(Nc2ccc3c(c2)CC(=O)N3)ncc1C(F)(F)F)S(C)(=O)=O	enzyme activity	inhibitor	–	1 µM	inhibition	46%
Oc1ccc(-c2nc(-c3ccncc3)c(-c3ccc(F)cc3)[nH]2)cc1	cell-free assay	–	–	0.5 µM	remaining signal	123%
CCCCNc1ncc2c(-c3ccc(F)cc3)nn(C[C@H]3CC[C@H](N)CC3)c2n1	target engagement in cells	inhibitor	chemoproteomics	20 mM	inhibition	20.6%
CC(C)(O)[C@H]1CC[C@H](Nc2ccc3ncc(-c4cccc(C(F)(F)F)c4)n3n2)CC1	enzyme activity	inhibitor	–	1 µM	remaining activity	91.8%
Nc1ncnc2occ(-c3ccc(NC(=O)Nc4cc(C(F)(F)F)ccc4F)cc3)c12	cell-free assay	inhibitor	–	20 µM	remaining signal	28%
CCCOc1ccc([C@H]2[C@H](C(=O)O)[C@@H](c3ccc4c(c3)OCO4)CN2CC(=O)Nc2c(CC)cccc2CC)cc1	cell-free assay	–	competition with immobilised ligand	1 µM	remaining binding	86%
Cn1c2c(c3ccc(Cl)c(Cl)c31)C(C#N)C1(CCN(C(=O)OC(C)(C)C)CC1)NC2=O (racemic)	thermal stability	–	DSF	10 µM	ΔTm	-0.1 °C
O=c1nc(-c2ccccn2)sc2ccccc12	binding	–	competition with immobilised ligand	1 µM	remaining binding	96%
Cn1c2c(c3ccc(Cl)c(Cl)c31)C(C#N)C1(CCOCC1)NC2=O (stereo not shown)	thermal stability	–	DSF	10 µM	ΔTm	1.2 °C
CCCCN(CCCC)C(=O)CN1C[C@H](c2cc(OC)c3c(c2)OCO3)[C@@H](C(=O)O)[C@@H]1CC(C)(C)CCC	cell-free assay	–	competition with immobilised ligand	1 µM	remaining binding	100%
O=C1Nc2ccc(Cl)cc2C1=Cc1cc(Cl)c(O)c(Cl)c1	cell-free assay	–	–	0.5 µM	remaining signal	52.5%
Cc1c(NC(=O)c2cc(C(N)=O)nc3cc(F)ccc23)c(C(F)(F)F)nn1Cc1ccc(C#N)cc1	cell-free assay	–	competition with immobilised ligand	1 µM	remaining binding	97%
Cc1sc(C(=O)NC2COC2)cc1-n1cc(NC(=O)Nc2c(F)cccc2Cl)cn1	enzyme activity	inhibitor	–	10 µM	remaining activity	121%
COCCOc1nc(-c2ccc(Cl)nc2)nc2c1CN(C(=O)c1ncn3ccccc13)CC2	cell-free assay	–	competition with immobilised ligand	0.1 µM	remaining binding	100%
Cc1ccc(C(=O)Nc2ccc(CN3CCN(C)CC3)c(C(F)(F)F)c2)cc1C#Cc1cnc2cccnn12	enzyme activity	inhibitor	–	23.5 nM	remaining activity	85%
